This note sets out measurements from PMC3835729 (Biochemistry, 2013).

Assay [1] concerns the target T1, human histidine triad nucleotide binding protein 1 (hHint1) (Homo sapiens, UniProt P49773). Nature of the assay: stopped-flow fluorescence, burst. The class given is biochemical. As to conditions: 20 mM HEPES, 1 mM MgCl2, pH 7.2, 25 °C; pre-steady state. In a few lines:
(§1)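 Recombinant WT human Hint1 (E. coli BB2, AMP-agarose, desalted) was loaded at 5 μM in one syringe, with substrate in 20 mM HEPES, 1 mM MgCl2, pH 7.2 in the other. Substrate was phosphoramidate (5-60 μM) or acyl adenylate (5-40 μM). Equal volumes were mixed at 25°C. Fluorescence used excitation at 280 nm and a 320 nm cutoff. The burst rate came from a single exponential plus linear term, and Kadenylyl from a nonlinear fit versus [S]. Six experiments were averaged.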

Assay [2] addresses T1, human histidine triad nucleotide binding protein 1 (hHint1). The assay can be described thus: stopped-flow fluorescence, burst. In kind it is biochemical. As to conditions: 20 mM HEPES, 1 mM MgCl2, pH 7.2, 25 °C; pre-steady state. Summed up:
as §1
The source holds these as a separate data set.

Assay [3] shares this target. Nature of the assay: tryptophan fluorescence titration.
Assay [4] has the same target. The assay can be described thus: stopped-flow catalytic trapping with TpAd. The class given is biochemical. In a few lines:
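Wild-type human Hint1, expressed in E. coli hinT-disrupted strain BB2 and purified on AMP-agarose, at 5 μM in one stopped-flow syringe. It was pre-incubated 10 min with the test compound (0-5000 μM) and then mixed with the tryptamine-releasing phosphoramidate substrate (40 μM). Indole fluorescence was read with excitation at 280 nm through a 320 nm cutoff filter. Test-compound absorbance was kept within 5%.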

T1 sequence (P49773 2-126): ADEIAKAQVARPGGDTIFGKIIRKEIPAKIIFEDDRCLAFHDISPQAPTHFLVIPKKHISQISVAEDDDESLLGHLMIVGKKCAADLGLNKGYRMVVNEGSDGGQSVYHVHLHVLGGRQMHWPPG

Turning to `Nc1ncnc2c1ncn2[C@@H]1O[C@H](COP(=O)(O)OC(=O)CCc2c[nH]c3ccccc23)[C@@H](O)[C@H]1O` [AIPA], the “K^adenylyl” value in assay [1] stood at 5 ± 1 µM.

As for `Nc1ncnc2c1ncn2[C@@H]1O[C@H](COP(=O)(O)NCCc2c[nH]c3ccccc23)[C@@H](O)[C@H]1O` [TpAd], in assay [2], the “K^adenylyl” value turned out to be 13 ± 2 µM.

As usually defined, the Kd is a measure of binding affinity in units of concentration. High values mean lower affinity, low ones higher affinity. For orientation: Ki means a dissociation constant, usually derived from enzyme kinetics or from competition with a known ligand. In assay [3], `Nc1ncnc2c1ncn2[C@@H]1O[C@H](COP(=O)(O)O)[C@@H](O)[C@H]1O` [AMP] showed a Kd of 200 µM. This compound gave a Ki in assay [4] of approximately 200 µM.
